Data on 14 compounds can be found in PubChem BioAssay.

Activity calls are given as the source filed them.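 How the source made its calls, unless noted: active means visually confirmed hit in the image check and inhibition above 20%; inconclusive means visually confirmed hit but inhibition not above 20%; inactive means no visual hit in the image check.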

Assay [1] can be described thus: inhibitors of TNFa-induced NFkB p65 translocation, primary screen, imaging, HUVEC, MLSMR starter and 10KST1 sets (AID 438;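 active means inhibition above 20% together with a positive visual image hit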;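 further: compound added about 3h40 before a 20 min TNFalpha stimulation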;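 on inhibition: signal is the nuclear over cytoplasmic p65 intensity ratio per well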). The conditions noted are these: HUVEC TNFa-induced p65 nuclear translocation; cell count: measured here: nuclei count (cytotoxicity indicator), at 2.08 µM; inhibition: at 2 µM, stronger effect = higher value, 0% TNFa-plus-vehicle, 100% no-TNFa wells.
The nature of assay [2]: inhibitors of mutant huntingtin aggregation, primary screen, imaging, exon1htt(103Q)mCFP cells, high-content imaging (AID 483;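 active means visual image review flags a hit and inhibition of aggregation exceeds 20%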;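 further: compound exposure lasted 3 days before fixation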;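 on nuclei count: percent of the per-plate median nuclei count of sample wells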). The conditions noted are these: exon1htt(103Q)mCFP cell line, aggregate imaging, at 2 µM; inhibition of aggregation: stronger effect = higher value; nuclei count: measured here: cell count, toxicity.
Assay [3] is described as follows: inhibitors of E-selectin induction by TNFa, primary screen, imaging, HUVEC, immunofluorescence, MLSMR starter and 10KST1 sets (AID 487).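 On inhibition: signal is fraction of cell area covered by stained E-selectin grains.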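 On nuclei count: 100% = median nuclei count of all wells on the same plate.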 The conditions noted are these: HUVEC TNFalpha-induced E-selectin immunofluorescence imaging, at 2 µM; inhibition: stronger effect = higher value; nuclei count: measured here: cell number, toxicity.
Assay [4] deals with Voltage-gated potassium channel subunit beta-2 (Rattus norvegicus) (UniProt P62483). The experiment in a line: KvBeta enzyme negative modulators, primary screen, biochemical, NADPH fluorescence (AID 622;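 active means fluorescence slope higher than the sample average by over 3 SD, cut at about -0.22 in these data, passing the limit was not always enough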;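 further: slope of raw intensity against log time taken from 70 to 1610 s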). The note with it: recombinant KvBeta, 4-cyanobenzaldehyde reduction, at 10 µM, stronger effect = higher value.
Chain of Voltage-gated potassium channel subunit beta-2 (Rattus norvegicus) (P62483 whole entry, looked up): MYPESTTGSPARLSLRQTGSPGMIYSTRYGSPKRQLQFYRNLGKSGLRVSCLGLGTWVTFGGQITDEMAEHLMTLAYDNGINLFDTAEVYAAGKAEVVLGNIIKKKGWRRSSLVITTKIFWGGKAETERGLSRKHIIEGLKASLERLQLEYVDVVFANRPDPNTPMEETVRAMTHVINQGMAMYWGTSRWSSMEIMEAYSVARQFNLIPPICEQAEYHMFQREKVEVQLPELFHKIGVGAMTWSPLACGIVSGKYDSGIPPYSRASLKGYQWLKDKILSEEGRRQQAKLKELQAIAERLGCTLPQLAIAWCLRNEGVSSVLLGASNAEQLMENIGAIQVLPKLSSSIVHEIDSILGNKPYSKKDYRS
Assay [5] shares this target. Nature of the assay: KvBeta positive modulators, primary screen, biochemical, NADPH fluorescence (AID 623;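 active means NADPH fluorescence slope more negative than the mean of all samples by about 3 SD, 99.7% confidence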;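 further: fluorescence intensity change per second fitted from 20 to 320 s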). The note with it: Recombinant KvBeta, NADPH fluorescence decrease slope, 10 min; at 10 µM; stronger effect = lower value.
Assay [6] addresses Muscarinic acetylcholine receptor M4 (Homo sapiens) (UniProt P08173). The experiment in a line: compounds altering M4/GIRK thallium flux, either direction, primary screen, M4 allosteric agonist project, cell-based, HEK293 M4/GIRK, BTC-AM (AID 625;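 active means fluorescence slope after compound addition differing from the mean of all tested samples at 99.7% confidence, mostly higher but some lower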;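 further: thallium influx through GIRK channels coupled to M4 in HEK293 cells with BTC-AM dye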). The note with it: at 10 µM, actives lie on both sides. The method in brief:
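Material – HEK293 cells with M4 receptor and GIRK channels · Buffer or medium – pH 7.3 thallium assay buffer · Doses – one dose, 10 µM final · Timing – cells overnight at 37 °C, BTC-AM loading 1 h, reads 2 min total · Measured by – kinetic fluorescence with BTC-AM dye · Controls – carbachol and DMSO controls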

The nature of assay [7]: inhibitors of Sendai virus-induced IRF3 signaling, primary screen, TLR/RLR signaling modifier project, cell-based, Sendai virus stimulus, luciferase, 10K MLSCN set (AID 602276;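 active means inhibition at or above 50% at 10 µM; inactive means inhibition below 50%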;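 further: firefly luciferase from ISG56 promoter only with Renilla not read in this screen; 0% = Sendai virus plus DMSO and 100% = medium plus DMSO without virus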). The conditions noted are these: HEK293 RL24 IRF3 luciferase reporter, at 10 µM, stronger effect = higher value.
Assay [8] is described as follows: inhibitors of poly I:C-induced TLR3 signaling, primary screen, cell-based, poly I:C stimulus, luciferase, 10K MLSCN set (AID 602277;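 active means inhibition of the reporter signal at or above 50%; inactive means inhibition below 50%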). The note with it: HEK293-TLR3 RL24 IRF3 luciferase reporter, at 10 µM, stronger effect = higher value.

Chain of Muscarinic acetylcholine receptor M4 (Homo sapiens) (P08173 whole entry, looked up): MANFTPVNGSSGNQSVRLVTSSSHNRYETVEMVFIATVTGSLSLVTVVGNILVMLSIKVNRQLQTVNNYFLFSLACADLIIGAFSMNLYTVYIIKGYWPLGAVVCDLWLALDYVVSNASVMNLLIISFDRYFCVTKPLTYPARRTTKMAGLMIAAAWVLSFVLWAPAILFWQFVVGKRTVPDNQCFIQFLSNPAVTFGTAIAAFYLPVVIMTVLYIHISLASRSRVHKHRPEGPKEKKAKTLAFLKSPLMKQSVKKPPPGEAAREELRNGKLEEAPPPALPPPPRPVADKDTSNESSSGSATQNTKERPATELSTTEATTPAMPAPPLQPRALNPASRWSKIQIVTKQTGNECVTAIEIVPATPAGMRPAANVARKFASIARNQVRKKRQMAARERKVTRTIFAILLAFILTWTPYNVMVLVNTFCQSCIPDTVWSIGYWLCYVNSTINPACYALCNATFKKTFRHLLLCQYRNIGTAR

For the compound `Nc1nc2ccccc2n1/N=C/c1ccc(Br)cc1`, the cell count in assay [1] was determined as 334. Further, the inhibition is -2.9% (inactive) in assay [1], 12.6% (inactive) in assay [3], -55% (inactive) in assay [7] and -127% (inactive) in assay [8]. Moreover, the inhibition of aggregation in assay [2] was -2.4% (inactive). Moreover, the nuclei count in assay [2] turned out to be 87.2%; in assay [3], 92.2%. For the same compound, the fluorescence slope is -0.47 (inactive) in assay [4] and 0.00585 (inactive) in assay [6]. Further, in assay [5], the NADPH fluorescence slope is -3.8e-05 (inactive).

Turning to `COc1ccc(C(=O)NCCn2ccc3ccccc32)cc1`, the cell count in assay [1] was 238. Further, the inhibition was 7.3% (inactive) in assay [1], -36.9% (inactive) in assay [3], 5.56% (inactive) in assay [7] and -49.2% (inactive) in assay [8]. The inhibition of aggregation in assay [2] is 25.9% (inactive). The nuclei count is 104% in assay [2] and 95% in assay [3]. Besides, the fluorescence slope in assay [4] was -0.386 (inactive); in assay [6], 0.008 (inactive). Besides, the NADPH fluorescence slope in assay [5] was -5.6e-06 (inactive).

In the case of `CCOC(=O)c1[nH]cc(-c2ccccc2)c1N1CCOCC1`, the cell count in assay [1] was 398. Moreover, the inhibition in assay [1] is -3.5% (inactive); in assay [3], -131% (inactive); in assay [7], 4.95% (inactive); in assay [8], 15.7% (inactive). For the same compound, the inhibition of aggregation in assay [2] is 0.7% (inactive). Besides, the nuclei count turned out to be 110% in assay [2] and 100% in assay [3]. The results for the fluorescence slope in assay [4] and in assay [6] were -0.541 (inactive) and 0.00498 (inactive), respectively. In addition, the NADPH fluorescence slope in assay [5] was -4.5e-05 (inactive).

As for `CCCn1nnnc1SCC(=O)c1ccc2c(c1)OCCO2`, the cell count in assay [1] came to 571. For the same compound, the inhibition is 2.6% (inactive) in assay [1], 34% (inactive) in assay [3], -31.3% (inactive) in assay [7] and -69.8% (inactive) in assay [8]. Moreover, in assay [2], the inhibition of aggregation was -22.6% (inactive). For the same compound, the nuclei count in assay [2] stood at 120%; in assay [3], 101%. Besides, the fluorescence slope was -0.441 (inactive) in assay [4] and 0.00722 (inactive) in assay [6]. The NADPH fluorescence slope in assay [5] was 0.000111 (inactive).

In the case of `Cc1cc(NC(=O)CSc2ccc3nnc(-c4cccc(F)c4)n3n2)no1`, the cell count in assay [1] stood at 619. Also, the inhibition in assay [1] was -13.6% (inactive); in assay [3], -55.4% (inactive); in assay [7], -1.23% (inactive); in assay [8] it was -7.4% (inactive). In assay [2], the inhibition of aggregation was 10.1% (inactive). For the same compound, the nuclei count in assay [2] was determined as 125%; in assay [3], 107%. Further, the figures for the fluorescence slope in assay [4] and in assay [6] were -0.266 (inactive) and 0.00544 (inactive), respectively. In addition, in assay [5], the NADPH fluorescence slope is 1e-08 (inactive).

Regarding `O=C(O)CCc1ccc(-c2ccccc2)n1CC(=O)O`, in assay [1], the cell count was 355. Also, the inhibition in assay [1] was 2.4% (inactive); in assay [3], -36.5% (inactive); in assay [7], -9.35% (inactive); in assay [8], -25.1% (inactive). In assay [2], the inhibition of aggregation is -3.7% (inactive). For the same compound, the nuclei count in assay [2] came to 112%; in assay [3], 114%. For the same compound, the values for the fluorescence slope in assay [4] and in assay [6] were -0.564 (inactive) and 0.00623 (inactive), respectively. The NADPH fluorescence slope in assay [5] was -7.8e-05 (inactive).

As for `Nc1ncnc2nc(SCCN3CCCCC3)[nH]c12`, the cell count in assay [1] turned out to be 189. In addition, the inhibition is -0.7% (inactive) in assay [1], -0.1% (inactive) in assay [3], 17.8% (inactive) in assay [7] and 10.9% (inactive) in assay [8]. The inhibition of aggregation in assay [2] was 5% (inactive). Further, the nuclei count in assay [2] worked out at 90.8%; in assay [3] it was 92.4%. For the same compound, the fluorescence slope was -0.545 (inactive) in assay [4] and 0.00574 (inactive) in assay [6]. The NADPH fluorescence slope in assay [5] is -3.4e-05 (inactive).

Regarding `CC(C)NC(=O)NC(=O)COc1cccc2c1OC(C)(C)C2`, the cell count in assay [1] came out at 749. In addition, the inhibition in assay [1] is -10.1% (inactive); in assay [3], -16.4% (inactive); in assay [7] it was 17.1% (inactive); in assay [8], 29.7% (inactive). Besides, in assay [2], the inhibition of aggregation is -13.5% (inactive). In addition, the nuclei count in assay [2] stood at 105%; in assay [3], 100%. Besides, the fluorescence slope in assay [4] is -0.556 (inactive); in assay [6], 0.00684 (inactive). Further, the NADPH fluorescence slope in assay [5] is -2.9e-05 (inactive).

For the compound `Cc1ccc2nsnc2c1S(=O)(=O)N1CCN(Cc2ccc3c(c2)OCO3)CC1`, the cell count in assay [1] came to 486. Further, the inhibition was -13.1% (inactive) in assay [1], -9.8% (inactive) in assay [3], 12.5% (inactive) in assay [7] and 27.7% (inactive) in assay [8]. The inhibition of aggregation in assay [2] is -11.5% (inactive). Moreover, the nuclei count was determined as 108% in assay [2] and 83.9% in assay [3]. For the same compound, the fluorescence slope in assay [4] was -0.468 (inactive); in assay [6] it was 0.00415 (inactive). In addition, the NADPH fluorescence slope in assay [5] was -4.9e-05 (inactive).

In the case of `COc1ccccc1N1CCN(C(=O)c2ccc3nc(-c4ccco4)c(-c4ccco4)nc3c2)CC1`, the cell count in assay [1] stood at 570. The inhibition in assay [1] is -15.9% (inactive); in assay [3], -44.3% (inactive); in assay [7] it was 16.2% (inactive); in assay [8] it was 8.44% (inactive). Moreover, the inhibition of aggregation in assay [2] is 5.2% (inactive). The nuclei count in assay [2] was 136%; in assay [3], 115%. The fluorescence slope in assay [4] was -0.324 (inactive); in assay [6], 0.005 (inactive). In addition, in assay [5], the NADPH fluorescence slope was 3.6e-06 (inactive).

With `COc1ccc(OC)c(S(=O)(=O)Nc2ccccc2C(=O)O)c1`, the cell count in assay [1] was found to be 702. The inhibition in assay [1] is -4.4% (inactive); in assay [3], 35.6% (inactive); in assay [7], 23.8% (inactive); in assay [8], 18.9% (inactive). Moreover, in assay [2], the inhibition of aggregation is 0% (inactive). Also, the nuclei count stood at 100% in assay [2] and 85.9% in assay [3]. For the same compound, the fluorescence slope in assay [4] was -0.569 (inactive); in assay [6], 0.0048 (inactive). Further, the NADPH fluorescence slope in assay [5] was 1.5e-05 (inactive).

For the compound `COc1ccc(NC(=O)CCCN2C(=O)C3C4C=CC(C4)C3C2=O)c(OC)c1` (centres undefined), the cell count in assay [1] worked out at 554. For the same compound, the inhibition in assay [1] was -1.8% (inactive); in assay [3], 49.6% (inactive); in assay [7] it was 9.13% (inactive); in assay [8], 20.8% (inactive). In assay [2], the inhibition of aggregation was 5.1% (inactive). Besides, the nuclei count stood at 94.8% in assay [2] and 62.2% in assay [3]. Also, the results for the fluorescence slope in assay [4] and in assay [6] were -0.554 (inactive) and 0.00549 (inactive), respectively. Further, the NADPH fluorescence slope in assay [5] was -2.9e-05 (inactive).

Take `Cc1ccc2nc(SCC(=O)NCc3ccco3)c(C#N)cc2c1`: the cell count in assay [1] was found to be 388. In addition, the inhibition in assay [1] is -4.7% (inactive); in assay [3] it was 1.8% (inactive); in assay [7] it was -4.71% (inactive); in assay [8], -2.98% (inactive). Moreover, the inhibition of aggregation in assay [2] is 17.5% (inactive). Besides, the nuclei count in assay [2] amounted to 100%; in assay [3] it was 99.6%. The fluorescence slope is -0.592 (inactive) in assay [4] and 0.00711 (inactive) in assay [6]. Moreover, the NADPH fluorescence slope in assay [5] was 1.6e-05 (inactive).

As to `O=C(OCc1nnc(-c2ccccc2)o1)C1=COCCO1`, the cell count in assay [1] is 462. The inhibition is 0% (inactive) in assay [1], -58.4% (inactive) in assay [3], -2.24% (inactive) in assay [7] and -6.55% (inactive) in assay [8]. The inhibition of aggregation in assay [2] is 5.5% (inactive). Besides, the nuclei count in assay [2] is 71.7%; in assay [3], 110%. The figures for the fluorescence slope in assay [4] and in assay [6] were -0.432 (inactive) and 0.00605 (inactive), respectively. In addition, in assay [5], the NADPH fluorescence slope was -1.1e-05 (inactive).
